Where two headings read alike, the source gives them in different places.
Columns and labels:
[1] = test system: 5′-fluorescein labeled HCV SLIIb; conditions: pseudo Michaelis-Menten, fluorescence, cited from earlier work
[2] = test system: fluorescein-labeled IRES SLIIb; assay: Time-dependent MALDI-TOF mass spectrometry of SLIIb cleavage; format: biochemical, hepatitis C virus; conditions: for Initial Rate (%Overhang/min), 2′, 3′-cPO4: overhang 2′,3′-cyclic phosphates; for Initial Rate (%Overhang/min), 2′, 3′-cPO4 / Initial Rate (%Overhang/min), 3′-AL / Initial Rate (%Overhang/min), 3′-OH / Initial Rate (%Overhang/min), 3′-PO4 / Initial Rate (%Overhang/min), 3′-PGA / Initial Rate (%Overhang/min), 3′-PG / Initial Rate (%Overhang/min), 5′-AL / Initial Rate (%Overhang/min), 5′-GemDiol / Initial Rate (%Overhang/min), 5′-OH / Initial Rate (%Overhang/min), 5′-PO4 / Initial Rate (%Overhang/min), 5′-PPA: MALDI-TOF time dependence; for Initial Rate (%Overhang/min), 3′-AL: overhang 3′-aldehyde; for Initial Rate (%Overhang/min), 3′-OH: overhang 3′-hydroxyl; for Initial Rate (%Overhang/min), 3′-PO4: overhang 3′-phosphates; for Initial Rate (%Overhang/min), 3′-PGA: overhang 3′-phosphoglycaldehyde; for Initial Rate (%Overhang/min), 3′-PG: overhang 3′-phosphoglycolate; for Initial Rate (%Overhang/min), 5′-AL: overhang 5′-aldehyde; for Initial Rate (%Overhang/min), 5′-GemDiol: overhang 5′-geminal diol; for Initial Rate (%Overhang/min), 5′-OH: overhang 5′-hydroxyl; for Initial Rate (%Overhang/min), 5′-PO4: overhang 5′-phosphate; for Initial Rate (%Overhang/min), 5′-PPA: overhang 5′-phosphopropenal; for Relative Initial Rate (Normalized Intensity/min × 1000), position A6 / Relative Initial Rate (Normalized Intensity/min × 1000), position A15 / Relative Initial Rate (Normalized Intensity/min × 1000), position A19 / Relative Initial Rate (Normalized Intensity/min × 1000), position A27 / Relative Initial Rate (Normalized Intensity/min × 1000), position A30 / Relative Initial Rate (Normalized Intensity/min × 1000), position C10 / Relative Initial Rate (Normalized Intensity/min × 1000), position C33 / Relative Initial Rate (Normalized Intensity/min × 1000), position G5 / Relative Initial Rate (Normalized Intensity/min × 1000), position G9 / Relative Initial Rate (Normalized Intensity/min × 1000), position G11 / Relative Initial Rate (Normalized Intensity/min × 1000), position G28 / Relative Initial Rate (Normalized Intensity/min × 1000), position U12 / Relative Initial Rate (Normalized Intensity/min × 1000), position U14 / Relative Initial Rate (Normalized Intensity/min × 1000), position U25 / Relative Initial Rate (Normalized Intensity/min × 1000), position U26 / Relative Initial Rate (Normalized Intensity/min × 1000), position U29 / Relative Initial Rate (Normalized Intensity/min × 1000), position U31: 10 μM SLIIb, 10 μM copper-peptide
Method in brief: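 Reactions contained 10 μM Fl-SLIIb, 10 μM Cu–peptide, 1 mM ascorbate and 1 mM H2O2, and were sampled at 2–180 min. They were quenched on ice, C18-desalted, and analysed by negative-ion reflectron MALDI-TOF (HPA/ammonium citrate matrix, ≥1000 shots). Peaks with m/z >1500 and S/N >5 were assigned against expected product masses. Products were summed per overhang type and expressed as a fraction at each time point. Initial rate was taken from the linear region (first ~40 min).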

[3] = test system: 5′-fluorescein labeled HCV SLIIb; assay: Reaction kinetics via fluorescence; format: biochemical, hepatitis C virus; conditions: pseudo Michaelis-Menten, catalytic efficiency
Method in brief: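 Copper–peptide complexes were formed at 1.1:1 peptide:Cu. Each complex was added to 333 nM 5′-fluorescein-SLIIb with 1 mM ascorbic acid and 1 mM H2O2 in 20 mM HEPES (pH 7.4, 100 mM NaCl) at 25 °C. Fluorescence loss was followed at ex 491/em 518 nm and converted to RNA concentration by a calibration curve. Initial velocities were plotted against catalyst concentration and fit to Michaelis–Menten to give KM and kcat. Values are the mean of ≥3 trials.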

[4] = test system: fluorescein-labelled SLIIb; assay: Reaction rates monitored by agarose gel electrophoresis; format: biochemical, hepatitis C virus; conditions: addition of complex to SLIIb

GGhyrfk-Cu [2-Cu]
Km ([1]; ref 4d): 7.9 ± 1.2 µM | kcat ([1]; ref 4d): 0.00233 ± 0.00017 s⁻¹ | kcat/KM ([1]; ref 4d): 300 M⁻¹ s⁻¹

GGHYrFK-Cu [1-Cu]
Km ([1]; ref 4b): 0.8 ± 0.1 µM | kcat ([1]; ref 4b): 0.00883 ± 0.00033 s⁻¹ | kcat/KM ([1]; ref 4b): 11000 M⁻¹ s⁻¹

GGHYRFA-Cu [7-Cu]
Initial Rate (%Overhang/min), 2′, 3′-cPO4 [2]: 0.1 ± 0.1 %Overhang/min | Initial Rate (%Overhang/min), 3′-AL [2]: 0.8 ± 0.1 %Overhang/min | Initial Rate (%Overhang/min), 3′-OH [2]: 0.4 ± 0.1 %Overhang/min | Initial Rate (%Overhang/min), 3′-PO4 [2]: 0.1 ± 0.1 %Overhang/min | Initial Rate (%Overhang/min), 3′-PGA [2]: 0.6 ± 0.2 %Overhang/min | Initial Rate (%Overhang/min), 3′-PG [2]: 0.2 ± 0.1 %Overhang/min | Initial Rate (%Overhang/min), 5′-AL [2]: 1.5 ± 0.5 %Overhang/min | Initial Rate (%Overhang/min), 5′-GemDiol [2]: 0.2 ± 0.1 %Overhang/min | Initial Rate (%Overhang/min), 5′-OH [2]: 1.1 ± 0.2 %Overhang/min | Initial Rate (%Overhang/min), 5′-PO4 [2]: 0.5 ± 0.2 %Overhang/min | Initial Rate (%Overhang/min), 5′-PPA [2]: 0.5 ± 0.1 %Overhang/min | Relative Initial Rate (Normalized Intensity/min × 1000), position A6 [2]: - ^a | Relative Initial Rate (Normalized Intensity/min × 1000), position A15 [2]: - ^a | Relative Initial Rate (Normalized Intensity/min × 1000), position A19 [2]: 0.8 ± 0.4 Normalized Intensity/min × 1000 | Relative Initial Rate (Normalized Intensity/min × 1000), position A27 [2]: - ^a | Relative Initial Rate (Normalized Intensity/min × 1000), position A30 [2]: 1.0 ± 0.4 Normalized Intensity/min × 1000 | Relative Initial Rate (Normalized Intensity/min × 1000), position C10 [2]: - ^a | Relative Initial Rate (Normalized Intensity/min × 1000), position C33 [2]: - ^a | Relative Initial Rate (Normalized Intensity/min × 1000), position G5 [2]: - ^a | Relative Initial Rate (Normalized Intensity/min × 1000), position G9 [2]: <1 Normalized Intensity/min × 1000 | Relative Initial Rate (Normalized Intensity/min × 1000), position G11 [2]: 1.6 ± 0.7 Normalized Intensity/min × 1000 | Relative Initial Rate (Normalized Intensity/min × 1000), position G28 [2]: - ^a | Relative Initial Rate (Normalized Intensity/min × 1000), position U12 [2]: <1 Normalized Intensity/min × 1000 | Relative Initial Rate (Normalized Intensity/min × 1000), position U14 [2]: - ^a | Relative Initial Rate (Normalized Intensity/min × 1000), position U25 [2]: <1 Normalized Intensity/min × 1000 | Relative Initial Rate (Normalized Intensity/min × 1000), position U26 [2]: <1 Normalized Intensity/min × 1000 | Relative Initial Rate (Normalized Intensity/min × 1000), position U29 [2]: 2.9 ± 0.6 Normalized Intensity/min × 1000 | Relative Initial Rate (Normalized Intensity/min × 1000), position U31 [2]: - ^a | kcat/KM [3]: 417 M⁻¹ s⁻¹

GGHYRAK-Cu [6-Cu]
Initial Rate (%Overhang/min), 2′, 3′-cPO4 [2]: 0.7 ± 0.1 %Overhang/min | Initial Rate (%Overhang/min), 3′-AL [2]: 0.8 ± 0.1 %Overhang/min | Initial Rate (%Overhang/min), 3′-OH [2]: 0.1 ± 0.1 %Overhang/min | Initial Rate (%Overhang/min), 3′-PO4 [2]: 0.7 ± 0.2 %Overhang/min | Initial Rate (%Overhang/min), 3′-PGA [2]: 0.6 ± 0.1 %Overhang/min | Initial Rate (%Overhang/min), 3′-PG [2]: 1.2 ± 0.1 %Overhang/min | Initial Rate (%Overhang/min), 5′-AL [2]: 0.8 ± 0.1 %Overhang/min | Initial Rate (%Overhang/min), 5′-GemDiol [2]: 0.9 ± 0.3 %Overhang/min | Initial Rate (%Overhang/min), 5′-OH [2]: 1.2 ± 0.3 %Overhang/min | Initial Rate (%Overhang/min), 5′-PO4 [2]: 1.2 ± 0.2 %Overhang/min | Initial Rate (%Overhang/min), 5′-PPA [2]: 1.9 ± 0.1 %Overhang/min | Relative Initial Rate (Normalized Intensity/min × 1000), position A6 [2]: 1.7 ± 0.5 Normalized Intensity/min × 1000 | Relative Initial Rate (Normalized Intensity/min × 1000), position A15 [2]: <1 Normalized Intensity/min × 1000 | Relative Initial Rate (Normalized Intensity/min × 1000), position A19 [2]: - ^a | Relative Initial Rate (Normalized Intensity/min × 1000), position A27 [2]: - ^a | Relative Initial Rate (Normalized Intensity/min × 1000), position A30 [2]: 2.4 ± 0.3 Normalized Intensity/min × 1000 | Relative Initial Rate (Normalized Intensity/min × 1000), position C10 [2]: - ^a | Relative Initial Rate (Normalized Intensity/min × 1000), position C33 [2]: 1.4 ± 0.5 Normalized Intensity/min × 1000 | Relative Initial Rate (Normalized Intensity/min × 1000), position G5 [2]: - ^a | Relative Initial Rate (Normalized Intensity/min × 1000), position G9 [2]: - ^a | Relative Initial Rate (Normalized Intensity/min × 1000), position G11 [2]: <1 Normalized Intensity/min × 1000 | Relative Initial Rate (Normalized Intensity/min × 1000), position G28 [2]: 2.3 ± 1.6 Normalized Intensity/min × 1000 | Relative Initial Rate (Normalized Intensity/min × 1000), position U12 [2]: - ^a | Relative Initial Rate (Normalized Intensity/min × 1000), position U14 [2]: <1 Normalized Intensity/min × 1000 | Relative Initial Rate (Normalized Intensity/min × 1000), position U25 [2]: - ^a | Relative Initial Rate (Normalized Intensity/min × 1000), position U26 [2]: - ^a | Relative Initial Rate (Normalized Intensity/min × 1000), position U29 [2]: - ^a | Relative Initial Rate (Normalized Intensity/min × 1000), position U31 [2]: - ^a | kcat/KM [3]: 17 M⁻¹ s⁻¹

GGHYRFK-Cu [3-Cu]
Initial Rate (%Overhang/min), 2′, 3′-cPO4 [2]: 0.7 ± 0.3 %Overhang/min | Initial Rate (%Overhang/min), 3′-AL [2]: 0.8 ± 0.1 %Overhang/min | Initial Rate (%Overhang/min), 3′-OH [2]: 1.1 ± 0.5 %Overhang/min | Initial Rate (%Overhang/min), 3′-PO4 [2]: 0.4 ± 0.1 %Overhang/min | Initial Rate (%Overhang/min), 3′-PGA [2]: 0.3 ± 0.1 %Overhang/min | Initial Rate (%Overhang/min), 3′-PG [2]: 0.2 ± 0.1 %Overhang/min | Initial Rate (%Overhang/min), 5′-AL [2]: 0.7 ± 0.1 %Overhang/min | Initial Rate (%Overhang/min), 5′-GemDiol [2]: 0.3 ± 0.1 %Overhang/min | Initial Rate (%Overhang/min), 5′-OH [2]: 2.0 ± 0.6 %Overhang/min | Initial Rate (%Overhang/min), 5′-PO4 [2]: 0.4 ± 0.1 %Overhang/min | Initial Rate (%Overhang/min), 5′-PPA [2]: 0.3 ± 0.1 %Overhang/min | Relative Initial Rate (Normalized Intensity/min × 1000), position A6 [2]: - ^a | Relative Initial Rate (Normalized Intensity/min × 1000), position A15 [2]: - ^a | Relative Initial Rate (Normalized Intensity/min × 1000), position A19 [2]: - ^a | Relative Initial Rate (Normalized Intensity/min × 1000), position A27 [2]: - ^a | Relative Initial Rate (Normalized Intensity/min × 1000), position A30 [2]: - ^a | Relative Initial Rate (Normalized Intensity/min × 1000), position C10 [2]: - ^a | Relative Initial Rate (Normalized Intensity/min × 1000), position C33 [2]: - ^a | Relative Initial Rate (Normalized Intensity/min × 1000), position G5 [2]: - ^a | Relative Initial Rate (Normalized Intensity/min × 1000), position G9 [2]: 1.4 ± 0.3 Normalized Intensity/min × 1000 | Relative Initial Rate (Normalized Intensity/min × 1000), position G11 [2]: - ^a | Relative Initial Rate (Normalized Intensity/min × 1000), position G28 [2]: 1.0 ± 0.5 Normalized Intensity/min × 1000 | Relative Initial Rate (Normalized Intensity/min × 1000), position U12 [2]: 1.2 ± 0.7 Normalized Intensity/min × 1000 | Relative Initial Rate (Normalized Intensity/min × 1000), position U14 [2]: 1.2 ± 0.1 Normalized Intensity/min × 1000 | Relative Initial Rate (Normalized Intensity/min × 1000), position U25 [2]: - ^a | Relative Initial Rate (Normalized Intensity/min × 1000), position U26 [2]: - ^a | Relative Initial Rate (Normalized Intensity/min × 1000), position U29 [2]: - ^a | Relative Initial Rate (Normalized Intensity/min × 1000), position U31 [2]: - ^a | kcat/KM [3]: 23.3 M⁻¹ s⁻¹

GGHKRFK-Cu [11-Cu]
precipitation from solution on addition to SLIIb [4]: significant precipitation | kcat/KM [3]: 367 M⁻¹ s⁻¹

Reference: article PMC5970367 (Chembiochem : a European journal of chemical biology, 2017)
